T cell HTS: modulates CD8 T cell binding to vesicles | 2C CD8+ T cell-vesicle binding, flow cytometry; stronger effect = lower value | response (vesicle binding), % at 7 µM | 330,000 compounds, 0.068% hits;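 active = response, share of CD8 T cells binding vesicles, and their 90th percentile fluorescence all below set limits, cut at about 80% in these data, passing the limit was not always enough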;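 also: values below 100% mean blocked vesicle binding to the CD8+ T cells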
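Material: murine 2C transgenic CD8+ T lymphocytes / Also added: QL9-peptide-loaded Drosophila micro-vesicles bearing Ld, ICAM-1 and B7-1 / Schedule: binding step 1.5 h, 37 °C, antibody labelling 20 min, ice / Signal: flow cytometry, PE anti-B7-1 (FL2) versus Alexa647 anti-CD8 (FL8), PFA-fixed / Evaluation: percent CD8+ FL2 mean versus row control / Benchmarks: naked versus QL9-loaded vesicles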
pCIP destab: p/CIP protein destabilization. Q05BA5. F442A p/CIP-EGFP cells, EGFP fluorescence, 16 h. decrease of EGFP signal, % at 10 µM. 290,000 compounds, 0.01% hits. AID 1984;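 active = EGFP signal decrease of at least 30% at 10 µM or well 3 SD below plate mean, unless failing retest; inactive = the rest, including hits failing retest or dose response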
GPR7 antag: human neuropeptides B/W receptor 1 antagonism. P48145. GPR7-expressing cells, fluorescence antagonist assay. inhibition, % at 4.4 µM. 290,000 compounds, 1.1% hits. AID 1861; in the data active = inhibition above about 16%, passing the limit was not always enough;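 also: cells stimulated with the agonist NPW; 0% = agonist with vehicle and 100% = vehicle without agonist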
CHT allo act: allosterically activates the human high affinity choline transporter | Q9GZV3 | 310,000 compounds, 0.49% hits | AID 488977 | CHT-expressing cells, membrane potential dye, choline EC20; stronger effect = higher value; LV-AA mutant CHT in HEK293 cells | B-score at 10 µM;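 active = initial fluorescence not abnormally high and integrated response B-score, plate-corrected, over 3 SD above library mean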
Target sequence (Q9GZV3 whole entry, looked up): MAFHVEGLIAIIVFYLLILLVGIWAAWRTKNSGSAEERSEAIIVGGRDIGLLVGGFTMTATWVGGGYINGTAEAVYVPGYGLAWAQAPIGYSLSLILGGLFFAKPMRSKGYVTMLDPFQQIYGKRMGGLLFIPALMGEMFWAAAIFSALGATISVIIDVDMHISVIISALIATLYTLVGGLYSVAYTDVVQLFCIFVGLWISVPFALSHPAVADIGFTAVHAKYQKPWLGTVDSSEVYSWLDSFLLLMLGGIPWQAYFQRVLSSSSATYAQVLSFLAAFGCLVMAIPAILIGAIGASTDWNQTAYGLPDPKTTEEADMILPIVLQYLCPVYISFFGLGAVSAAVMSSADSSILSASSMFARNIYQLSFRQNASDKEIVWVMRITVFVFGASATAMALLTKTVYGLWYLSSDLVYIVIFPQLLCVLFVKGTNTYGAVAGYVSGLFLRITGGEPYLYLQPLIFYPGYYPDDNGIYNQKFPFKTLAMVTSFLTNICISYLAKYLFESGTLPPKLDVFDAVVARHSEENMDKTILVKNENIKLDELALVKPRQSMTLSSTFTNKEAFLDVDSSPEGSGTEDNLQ
CHT inh: inhibitors of human choline transporter CHT | Q9GZV3 | CHT-expressing cells, membrane potential dye, choline response; stronger effect = lower value | B-score at 10 µM | 310,000 compounds, 0.86% hits | AID 488975;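 active = B-score over 3 SD under the library average, and starting fluorescence ratio not unusually high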;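 also: choline stimulus applied at its EC90 after an EC20 pre-addition; B-score computed on integrated fluorescence ratio after choline addition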
Pemphigus Ab inh: inhibitors of pemphigus antibody binding to human desmoglein-3; P32926; DSG3-coupled beads, scFv-anti-DSG3-GFP binding, flow cytometry; stronger effect = lower value; binding (percent of control), % at 10 µM; 310,000 compounds, 0.48% hits;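 active = binding more than 3 SD below its plate's average and above zero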
CHT block conf: human CHT inhibition, confirmatory screen. shares compounds with CHT inh. CHT-expressing cells, choline membrane potential dye; LV-to-AA substituted CHT, HEK293 cells. CHT activity remaining % of control (stronger effect = lower value), % at 10 µM. 2,400 compounds, 70% hits;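 active = choline transporter activity left, mean of duplicates at 10 µM, below buffer-only control mean minus 3 SD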;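 also: depolarization triggered by choline at its EC90 following an EC20 pre-addition; 0% = hemicholinium-3 full block and 100% = buffer-only control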
HEK293 CHT ctr: CHT inhibitor counter-screen hit in parental HEK293 cells; membrane potential ratio readout (active if shifted either direction beyond buffer ±3SD; no single direction) at 10 µM; membrane potential dye, choline response; active = decrease or increase beyond buffer ±3SD; 2,400 compounds, 4% hits; shares compounds with CHT inh;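 also: parental cells lack the transporter so any hit is non-specific; ratio is peak minus trough fluorescence over baseline after EC90 choline challenge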
CHT activ conf: confirmation of human choline transporter (CHT) activators. shares compounds with CHT allo act. 2,500 compounds, 91% hits. CHT-expressing cells, membrane potential dye fluorescence (FDSS); % of choline EC20–EC90 response window; HEK293 expressing CHT LV-AA mutant; choline added at its EC20. activation, % at 10 µM. AID 504833;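 active = primary screen active, with duplicate mean activation above negative control mean plus 3 SD, cut at about 11% in these data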
HEK293 MP dye: activity in parental HEK293 cells lacking CHT; membrane potential dye fluorescence (FDSS); measured after EC20 choline addition; ratio readout change at 10 µM, hits read low; shares compounds with CHT allo act; 2,500 compounds, 62% hits; AID 623908;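 active = duplicate-averaged ratio beyond 3 SD from buffer wells, up or down, though filed actives are nearly all decreases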
* hit, by the source's call; i = inactive; / = not tested or not shown; ! = a repeat was not active. The list is not random: actives were taken first. Their share in the collection is about 2.3%.

SMILES | T cell HTS | pCIP destab | GPR7 antag | CHT allo act | CHT inh | Pemphigus Ab inh | CHT block conf | HEK293 CHT ctr | others
COC(=O)C1=C(c2ccc(OCc3ccccc3)cc2)C[C@@H]2CC[C@H]1N2C | / | / | / | / | / | 102 | / | /
O=c1cccc2n1CC1CC2CN(Cc2cccc(Cl)c2Cl)C1 (stereo not drawn) | 208 | -6 | -8 | i | -5.4* | 95 | 65%* | i
C[C@]12CC[C@H](O)C[C@@H]1CC[C@@H]1[C@@H]2CC[C@]2(C)[C@@H](C(=O)O)C[C@@H]12 | 197 | / | / | i | -14* | 108 | i | i
O=[N+]([O-])/C=C/c1c(Cl)cccc1Cl | / | / | / | / | / | 83 | / | /
CCCC(=O)NC(Oc1ccccc1Cl)C(Cl)(Cl)Cl (stereo not drawn) | 820 | 8 | -6 | i | -5* | 116 | i | i
CC(C)Oc1ccc(CCN)cc1Cl | 194 | -1 | 7 | i | i | 85 | / | /
C[N+](C)(C)CCOC(=O)CBr | 520 | / | / | i | -8* | 99 | -8.4%* | i
COC1C(C)OC(OC2CC(C)(O)Cc3cc4c(c(O)c32)C(=O)c2c(O)cc3c(c2C4=O)OC2OC3(C)C(O)C(N(C)C)C2O)C(OC)C1(C)OC (stereo not drawn) | / | / | / | / | / | 92 | / | /
Nc1c(C(=O)OC2CCCCC2)c2nc3ccccc3nc2n1CC1CCCO1 (stereo not drawn) | 151 | -9 | 2 | i | -8.6* | 95 | 51%* | i
Cc1sc2ccccc2c1CC1=NCCN1 | 470 | / | / | 7.8* | i | 104 | / | / | CHT activ conf=46*;HEK293 MP dye=-50*
CC(=O)OC1C(=O)OCC23CCC4(C)OC4C2OC2CC(OC(=O)C=CC=CC(=O)OCCC1C)C3(C)C21CO1 (stereo not drawn) | / | / | / | / | / | 101 | / | /
CCOP(=O)(CCP(=O)(OCC)OCC)OCC.C[CH2][Sn]([Cl])([Cl])[CH2]C | / | / | / | / | / | 89 | / | /
COC(=O)C1=C(c2cc3ccccc3o2)C[C@@H]2CC[C@H]1N2C(=O)N1CCCC1 | 244 | / | / | i | -6.2* | 100 | 65%* | i
O=C1NC(=O)N(c2ccc(Cl)cc2)C(=O)/C1=C/c1coc2ccc(O)cc2c1=O | 226 | -14 | 1 | i | -5.9* | 87 | 59%* | i
CCC[N+]12CCC(CC1)C(=C(c1ccccc1)c1ccccc1)C2 | 335 | 2 | 3 | 6.5* | i | 125 | / | / | CHT activ conf=16*;HEK293 MP dye=i
CN(CC=CCN(C)P(=S)(N1CC1)N1CC1)P(=S)(N1CC1)N1CC1 | / | / | / | / | / | 94 | / | /
CCCC[N+]12CCC(CC1)C(=C(c1ccccc1)c1ccccc1)C2 | 190 | -2 | 13 | 9.4* | i | 81 | / | / | CHT activ conf=61*;HEK293 MP dye=i
CCCCn1c(O)c(C(CC)=NC(C)c2ccccc2)c(=O)[nH]c1=O (stereo not drawn) | 133 | 5 | -9 | i | i | 98 | / | /
CN1CCN(c2ccc([N+](=O)[O-])c(SCCO)c2)CC1 | 89 | -21 | 3 | 6.8* | i | 110 | / | / | CHT activ conf=37*;HEK293 MP dye=-65*
CCOc1cc2c(cc1OCC)-n1cccc1C(c1cc(OC)ccc1F)NC2 (stereo not drawn) | 166 | 3 | 0 | i | i | 107 | / | /
Fc1ccc(C[n+]2c(-c3ccccc3)cc(-c3ccccc3)cc2-c2ccccc2)cc1 | 879 | / | / | 8.2* | i | / | / | / | CHT activ conf=32*;HEK293 MP dye=i
COC(/C(C)=C/C=C/C(C)=C/c1coc(C)n1)C(C)C1CC(O)C2(C)OC2C=CC(C)C2CC(CC(=O)O2)CC2OC2C(=O)O1 (stereo not drawn) | / | / | / | / | / | 90 | / | /
CCC(=NCCc1c[nH]c2ccccc12)c1c(O)n(C)c(=O)n(C)c1=O | 407 | -9 | 0 | i | -5.7* | 111 | i | i
COc1ccc(OC(=O)N(C)C[C@@H]2OCc3cnnn3CCCC(=O)N([C@@H](C)CO)C[C@@H]2C)cc1 | / | / | / | / | / | 92 | / | /
CCn1c(P(C)(=O)O)nc2cc(NC(=O)c3ccccc3F)ccc21 | 621 | -29 | -3 | i | -12* | 89 | i | i
SMILES | T cell HTS | pCIP destab | GPR7 antag | CHT allo act | CHT inh | Pemphigus Ab inh | CHT block conf | HEK293 CHT ctr | others
CC(C)OC(=O)c1c(N)n(CC2CCCO2)c2nc3ccccc3nc12 (stereo not drawn) | 453 | -1 | 0 | i | i | / | / | /
C=CCn1c(O)c(C(CC)=NC(C)c2ccccc2)c(=O)[nH]c1=O (stereo not drawn) | 240 | -10 | -10 | i | -5* | 91 | 49%* | i
O=C1NC(=O)C2(CCN(c3ccccc3)CC2)C(=O)N1 | / | / | / | / | / | 94 | / | /
O=C(C[N+]12CCC(CC1)C(C(O)(c1ccccc1)c1ccccc1)C2)c1ccc(Br)cc1 (stereo not drawn) | 203 | 10 | -14 | i | i | 106 | / | / | CHT activ conf=30*;HEK293 MP dye=-22*
Fc1ccc2c(c1)nnn2C1CCN(Cc2c(Cl)cccc2Cl)CC1 | 148 | -93 | 1 | i | i | / | / | /
NC(N)=Nc1ccc2[nH]c3c(c2c1)C[C@@]1(O)[C@H]2Cc4ccc(O)c5c4[C@@]1(CCN2CC1CC1)[C@H]3O5 | 586 | / | / | 8.3* | i | 81 | / | / | CHT activ conf=12*;HEK293 MP dye=-33*
CCn1c(P(C)(=O)O)nc2ccccc21 | 216 | 1 | -12 | i | i | 107 | / | /
CN1C(=O)C[N+]([O-])=C(c2ccccc2)c2cc(Cl)ccc21 | / | / | / | / | / | 99 | / | /
CN1CCN(c2ccc([N+](=O)[O-])c(NCC3CCCO3)c2)CC1 (stereo not drawn) | 260 | -5 | 0 | 6.3* | i | 104 | / | / | CHT activ conf=52*;HEK293 MP dye=-51*
O=C(CCN1CC1)OCCOC(=O)CCN1CC1 | / | / | / | / | / | 96 | / | /
CC[n+]1c(/C=C/C=C/c2ccc(N(C)C)cc2)sc2ccccc21 | 334 | -29 | 4 | i | i | 104 | / | /
C[C@@H]1C(=O)O[C@H]2[C@H](O)[C@]34[C@@H]5OC(=O)[C@]3(OC3OC(=O)[C@H](O)C34[C@H](C(C)(C)C)[C@@H]5O)[C@@]12O (stereo partly drawn) | / | / | / | / | / | 101 | / | /
OCC[N+]12CCC(CC1)C(C(O)(c1ccccc1)c1ccccc1)C2 (stereo not drawn) | 180 | -5 | -6 | i | i | 102 | / | /

Bioassay records from PubChem BioAssay.
